Experimental data taken from ChEMBL document CHEMBL3763019, “Discovery of benzenesulfonamide derivatives as potent PI3K/mTOR dual inhibitors with in vivo efficacies against hepatocellular carcinoma” (Bioorg Med Chem, 2016).

System: MDA-MB-231
Experiment: Cytotoxicity against human MDA-MB-231 cells after 72 hrs by MTT assay
Assay type: functional, cell-based
Conditions: MDA-MB-231, 72 h
Method in brief: (§1)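 Log-phase cells at 40,000–50,000 cells/mL in DMEM with 10% FBS and antibiotics were seeded and cultured overnight at 37 °C, 5% CO₂. Compounds were diluted in DMSO/PBS from 10^-4 to 10^-9 M and applied for 72 h. MTT (5 mg/mL stock) was then added for 4 h and absorbance read at 570 nm. IC50 came from nonlinear regression on triplicate wells, averaged.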

SMILES	IC50
CCOC(=O)N1CCN(CC#Cc2ccnc3ccc(-c4cnc(OC)c(NS(=O)(=O)c5ccc(F)cc5F)c4)cc23)CC1	3810 nM
COc1ncc(-c2ccc3nccc(C#CCN4CCOCC4)c3c2)cc1NS(=O)(=O)c1ccc(F)cc1F	1990 nM
COc1ncc(-c2ccc3nccc(C#CCN(C4CCCCC4)C4CCCCC4)c3c2)cc1NS(=O)(=O)c1ccc(F)cc1F	27700 nM
COc1ncc(-c2ccc3nccc(C#CCN(C)C)c3c2)cc1NS(=O)(=O)c1ccc(F)cc1	2080 nM
COc1ncc(-c2ccc3nccc(C#CCN(C)CCO)c3c2)cc1NS(=O)(=O)c1ccc(F)cc1F	2800 nM
COc1ncc(-c2ccc3nccc(-c4ccnnc4)c3c2)cc1NS(=O)(=O)c1ccc(F)cc1F [OMIPALISIB]	130 nM

System: not listed separately
Experiment: Cytotoxicity against human HCT116 cells after 72 hrs by MTT assay
Assay type: functional, cell-based
Conditions: HCT-116, 72 h
Method in brief: as §1

SMILES	IC50
CCOC(=O)N1CCN(CC#Cc2ccnc3ccc(-c4cnc(OC)c(NS(=O)(=O)c5ccc(F)cc5F)c4)cc23)CC1	1390 nM
COc1ncc(-c2ccc3nccc(C#CCN4CCOCC4)c3c2)cc1NS(=O)(=O)c1ccc(F)cc1F	510 nM
COc1ncc(-c2ccc3nccc(C#CCN(C4CCCCC4)C4CCCCC4)c3c2)cc1NS(=O)(=O)c1ccc(F)cc1F	11700 nM
COc1ncc(-c2ccc3nccc(C#CCN(C)C)c3c2)cc1NS(=O)(=O)c1ccc(F)cc1	1340 nM
COc1ncc(-c2ccc3nccc(C#CCN(C)CCO)c3c2)cc1NS(=O)(=O)c1ccc(F)cc1F	1150 nM
COc1ncc(-c2ccc3nccc(-c4ccnnc4)c3c2)cc1NS(=O)(=O)c1ccc(F)cc1F [OMIPALISIB]	10 nM

System: A549
Experiment: Cytotoxicity against human A549 cells after 72 hrs by MTT assay
Assay type: functional, cell-based
Conditions: A549, 72 h
Method in brief: as §1

SMILES	IC50
CCOC(=O)N1CCN(CC#Cc2ccnc3ccc(-c4cnc(OC)c(NS(=O)(=O)c5ccc(F)cc5F)c4)cc23)CC1	110 nM
COc1ncc(-c2ccc3nccc(C#CCN4CCOCC4)c3c2)cc1NS(=O)(=O)c1ccc(F)cc1F	240 nM
COc1ncc(-c2ccc3nccc(C#CCN(C4CCCCC4)C4CCCCC4)c3c2)cc1NS(=O)(=O)c1ccc(F)cc1F	12000 nM
COc1ncc(-c2ccc3nccc(C#CCN(C)C)c3c2)cc1NS(=O)(=O)c1ccc(F)cc1	970 nM
COc1ncc(-c2ccc3nccc(C#CCN(C)CCO)c3c2)cc1NS(=O)(=O)c1ccc(F)cc1F	1010 nM
COc1ncc(-c2ccc3nccc(-c4ccnnc4)c3c2)cc1NS(=O)(=O)c1ccc(F)cc1F [OMIPALISIB]	600 nM

Target: T1, Phosphatidylinositol 4,5-bisphosphate 3-kinase catalytic subunit delta isoform (Homo sapiens) (UniProt O00329)
T1 sequence (whole entry): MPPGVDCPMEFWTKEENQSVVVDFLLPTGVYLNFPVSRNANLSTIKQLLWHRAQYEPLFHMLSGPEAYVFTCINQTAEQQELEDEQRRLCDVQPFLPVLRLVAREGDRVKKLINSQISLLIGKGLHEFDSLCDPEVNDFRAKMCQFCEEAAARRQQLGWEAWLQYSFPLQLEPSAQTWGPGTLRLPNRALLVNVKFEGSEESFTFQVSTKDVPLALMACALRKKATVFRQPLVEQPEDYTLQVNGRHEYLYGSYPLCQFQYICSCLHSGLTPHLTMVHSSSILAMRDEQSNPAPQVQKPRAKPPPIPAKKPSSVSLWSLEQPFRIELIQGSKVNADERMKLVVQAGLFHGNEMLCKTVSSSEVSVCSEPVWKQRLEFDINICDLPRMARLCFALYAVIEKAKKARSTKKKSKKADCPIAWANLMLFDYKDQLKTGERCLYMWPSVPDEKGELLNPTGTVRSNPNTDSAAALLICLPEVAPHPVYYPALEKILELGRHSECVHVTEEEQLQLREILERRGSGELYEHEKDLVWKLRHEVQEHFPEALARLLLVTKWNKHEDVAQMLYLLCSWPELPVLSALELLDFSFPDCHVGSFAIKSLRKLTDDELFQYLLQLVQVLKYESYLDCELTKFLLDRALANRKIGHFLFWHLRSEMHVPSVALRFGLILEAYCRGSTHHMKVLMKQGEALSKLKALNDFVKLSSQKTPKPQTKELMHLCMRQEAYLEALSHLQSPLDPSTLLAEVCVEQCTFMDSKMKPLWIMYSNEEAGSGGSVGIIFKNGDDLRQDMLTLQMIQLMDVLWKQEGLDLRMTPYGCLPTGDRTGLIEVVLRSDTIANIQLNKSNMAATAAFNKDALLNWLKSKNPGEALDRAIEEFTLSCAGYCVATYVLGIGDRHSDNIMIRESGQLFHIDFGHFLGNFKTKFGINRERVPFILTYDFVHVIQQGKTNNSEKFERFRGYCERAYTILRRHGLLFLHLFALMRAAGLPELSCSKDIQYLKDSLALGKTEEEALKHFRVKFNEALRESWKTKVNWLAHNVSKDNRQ
Experiment: Inhibition of PI3K-delta (unknown origin) using PIP2 as substrate at 10 nM incubated for 1 hr by Kinase-Glo luminescent kinase assay
Conditions: not given
Method in brief: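 Final PIP2 was 50 µM and ATP 25 µM; PI3Kδ was 1.65 nM. Reactions ran 1 h at room temperature, then Kinase-Glo was added for 15 min before reading luminescence. Percent inhibition was derived from RLU. Dose-response used ten 3-fold dilutions (top 100 or 500 nM) in duplicate.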

SMILES	inhibition
COc1ncc(-c2ccc3nccc(C#CCN(C4CCCCC4)C4CCCCC4)c3c2)cc1NS(=O)(=O)c1ccc(F)cc1F	3.2%
COc1ncc(-c2ccc3nccc(C#CCN(C)CCO)c3c2)cc1NS(=O)(=O)c1ccc(F)cc1F	16%

Other lines, results leading:

inhibition	SMILES
10%	COc1ncc(-c2ccc3nccc(C#CCN(C)C)c3c2)cc1NS(=O)(=O)c1ccc(F)cc1
20.7%	CCOC(=O)N1CCN(CC#Cc2ccnc3ccc(-c4cnc(OC)c(NS(=O)(=O)c5ccc(F)cc5F)c4)cc23)CC1
35%	COc1ncc(-c2ccc3nccc(C#CCN4CCOCC4)c3c2)cc1NS(=O)(=O)c1ccc(F)cc1F

Target: T2, Phosphatidylinositol 4,5-bisphosphate 3-kinase catalytic subunit beta isoform (Homo sapiens, UniProt P42338)
Experiment: Inhibition of PI3K-beta (unknown origin) after 40 mins by ADP-Glo luminescent kinase assay
Conditions: not given
Method in brief: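 ADP-Glo reagent stopped the reaction (40 min), then detection reagent was added (60 min) and luminescence read. Percent inhibition was derived from RLU.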
Target sequence in this assay (P42338 whole entry, canonical isoform): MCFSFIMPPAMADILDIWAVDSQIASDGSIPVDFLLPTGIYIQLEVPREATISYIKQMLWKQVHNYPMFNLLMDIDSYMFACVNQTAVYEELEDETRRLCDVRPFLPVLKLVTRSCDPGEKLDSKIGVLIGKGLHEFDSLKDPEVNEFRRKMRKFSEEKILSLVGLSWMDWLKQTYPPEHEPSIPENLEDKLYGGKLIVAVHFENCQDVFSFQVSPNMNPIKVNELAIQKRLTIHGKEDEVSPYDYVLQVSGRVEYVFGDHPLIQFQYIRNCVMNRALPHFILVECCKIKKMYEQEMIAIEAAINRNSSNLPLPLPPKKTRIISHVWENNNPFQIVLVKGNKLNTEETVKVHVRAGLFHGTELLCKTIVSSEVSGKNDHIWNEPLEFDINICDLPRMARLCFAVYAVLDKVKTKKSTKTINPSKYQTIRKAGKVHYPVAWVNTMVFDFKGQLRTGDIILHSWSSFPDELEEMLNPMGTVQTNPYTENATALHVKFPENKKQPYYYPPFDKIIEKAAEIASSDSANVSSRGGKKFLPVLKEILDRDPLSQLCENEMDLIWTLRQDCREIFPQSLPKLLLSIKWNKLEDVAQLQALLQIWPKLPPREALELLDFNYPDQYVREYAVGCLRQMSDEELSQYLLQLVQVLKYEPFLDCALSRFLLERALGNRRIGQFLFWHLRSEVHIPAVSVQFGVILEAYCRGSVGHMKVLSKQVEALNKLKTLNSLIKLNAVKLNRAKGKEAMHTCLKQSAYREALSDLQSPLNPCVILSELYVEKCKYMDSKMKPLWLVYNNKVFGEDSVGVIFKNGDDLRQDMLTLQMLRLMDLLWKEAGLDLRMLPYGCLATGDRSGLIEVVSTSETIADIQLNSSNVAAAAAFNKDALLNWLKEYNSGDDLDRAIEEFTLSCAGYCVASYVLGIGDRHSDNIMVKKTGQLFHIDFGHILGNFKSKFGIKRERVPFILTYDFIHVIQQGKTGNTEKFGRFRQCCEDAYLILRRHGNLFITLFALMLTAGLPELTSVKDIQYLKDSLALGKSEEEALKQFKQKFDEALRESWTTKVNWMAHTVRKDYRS

IC50	SMILES
23 nM	CCOC(=O)N1CCN(CC#Cc2ccnc3ccc(-c4cnc(OC)c(NS(=O)(=O)c5ccc(F)cc5F)c4)cc23)CC1

Target: Serine/threonine-protein kinase mTOR (Homo sapiens, UniProt P42345)
Experiment: Inhibition of mTOR kinase (unknown origin) assessed as suppression of ULight-4E-BP1 substrate phosphorylation incubated for 1 hr by lance ultra assay
Conditions: not given

IC50	SMILES
9.9 nM	CCOC(=O)N1CCN(CC#Cc2ccnc3ccc(-c4cnc(OC)c(NS(=O)(=O)c5ccc(F)cc5F)c4)cc23)CC1

Target: Phosphatidylinositol 4,5-bisphosphate 3-kinase catalytic subunit delta isoform (Homo sapiens, UniProt O00329)
Experiment: Inhibition of PI3K-delta (unknown origin) using PIP2 as substrate incubated for 1 hr by Kinase-Glo luminescent kinase assay
Conditions: not given

IC50	SMILES
19 nM	CCOC(=O)N1CCN(CC#Cc2ccnc3ccc(-c4cnc(OC)c(NS(=O)(=O)c5ccc(F)cc5F)c4)cc23)CC1

System: not listed separately
Experiment: Cytotoxicity against human Bel7404 cells after 72 hrs by MTT assay
Assay type: functional, cell-based
Conditions: BEL-7404, 72 h
Method in brief: as §1

SMILES	IC50
CCOC(=O)N1CCN(CC#Cc2ccnc3ccc(-c4cnc(OC)c(NS(=O)(=O)c5ccc(F)cc5F)c4)cc23)CC1	480 nM
COc1ncc(-c2ccc3nccc(C#CCN4CCOCC4)c3c2)cc1NS(=O)(=O)c1ccc(F)cc1F	40 nM
COc1ncc(-c2ccc3nccc(C#CCN(C4CCCCC4)C4CCCCC4)c3c2)cc1NS(=O)(=O)c1ccc(F)cc1F	6100 nM
COc1ncc(-c2ccc3nccc(C#CCN(C)C)c3c2)cc1NS(=O)(=O)c1ccc(F)cc1	1160 nM
COc1ncc(-c2ccc3nccc(C#CCN(C)CCO)c3c2)cc1NS(=O)(=O)c1ccc(F)cc1F	80 nM
COc1ncc(-c2ccc3nccc(-c4ccnnc4)c3c2)cc1NS(=O)(=O)c1ccc(F)cc1F [OMIPALISIB]	10 nM

System: not listed separately
Experiment: Half life in rat liver microsomes
Assay type: ADME
Conditions: not given

half-life	SMILES
46.5 min	CCOC(=O)N1CCN(CC#Cc2ccnc3ccc(-c4cnc(OC)c(NS(=O)(=O)c5ccc(F)cc5F)c4)cc23)CC1
36.9 min	COc1ncc(-c2ccc3nccc(C#CCN4CCOCC4)c3c2)cc1NS(=O)(=O)c1ccc(F)cc1F
28.4 min	COc1ncc(-c2ccc3nccc(C#CCN(C)CCO)c3c2)cc1NS(=O)(=O)c1ccc(F)cc1F

Target: T2, Phosphatidylinositol 4,5-bisphosphate 3-kinase catalytic subunit beta isoform
Experiment: Inhibition of PI3K-beta (unknown origin) at 10 nM after 40 mins by ADP-Glo luminescent kinase assay
Conditions: not given
Method in brief: (§2)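 Final enzyme was PI3Kβ 4.8 nM and PI3Kγ 7.6 nM. ADP-Glo reagent stopped the reaction (40 min), then detection reagent was added (60 min) and luminescence read. Percent inhibition was derived from RLU.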
Target sequence in this assay (P42338 whole entry, looked up, canonical isoform): as the sequence (P42338 whole entry, canonical isoform) above

SMILES	inhibition
COc1ncc(-c2ccc3nccc(C#CCN(C4CCCCC4)C4CCCCC4)c3c2)cc1NS(=O)(=O)c1ccc(F)cc1F	13%
COc1ncc(-c2ccc3nccc(C#CCN(C)CCO)c3c2)cc1NS(=O)(=O)c1ccc(F)cc1F	57%

Results, then the compound that gave them:

inhibition	SMILES
17%	COc1ncc(-c2ccc3nccc(C#CCN(C)C)c3c2)cc1NS(=O)(=O)c1ccc(F)cc1
30%	CCOC(=O)N1CCN(CC#Cc2ccnc3ccc(-c4cnc(OC)c(NS(=O)(=O)c5ccc(F)cc5F)c4)cc23)CC1
70%	COc1ncc(-c2ccc3nccc(C#CCN4CCOCC4)c3c2)cc1NS(=O)(=O)c1ccc(F)cc1F

Target: Phosphatidylinositol 4,5-bisphosphate 3-kinase catalytic subunit alpha isoform (Homo sapiens, UniProt P42336)
Sequence (P42336 whole entry, canonical isoform): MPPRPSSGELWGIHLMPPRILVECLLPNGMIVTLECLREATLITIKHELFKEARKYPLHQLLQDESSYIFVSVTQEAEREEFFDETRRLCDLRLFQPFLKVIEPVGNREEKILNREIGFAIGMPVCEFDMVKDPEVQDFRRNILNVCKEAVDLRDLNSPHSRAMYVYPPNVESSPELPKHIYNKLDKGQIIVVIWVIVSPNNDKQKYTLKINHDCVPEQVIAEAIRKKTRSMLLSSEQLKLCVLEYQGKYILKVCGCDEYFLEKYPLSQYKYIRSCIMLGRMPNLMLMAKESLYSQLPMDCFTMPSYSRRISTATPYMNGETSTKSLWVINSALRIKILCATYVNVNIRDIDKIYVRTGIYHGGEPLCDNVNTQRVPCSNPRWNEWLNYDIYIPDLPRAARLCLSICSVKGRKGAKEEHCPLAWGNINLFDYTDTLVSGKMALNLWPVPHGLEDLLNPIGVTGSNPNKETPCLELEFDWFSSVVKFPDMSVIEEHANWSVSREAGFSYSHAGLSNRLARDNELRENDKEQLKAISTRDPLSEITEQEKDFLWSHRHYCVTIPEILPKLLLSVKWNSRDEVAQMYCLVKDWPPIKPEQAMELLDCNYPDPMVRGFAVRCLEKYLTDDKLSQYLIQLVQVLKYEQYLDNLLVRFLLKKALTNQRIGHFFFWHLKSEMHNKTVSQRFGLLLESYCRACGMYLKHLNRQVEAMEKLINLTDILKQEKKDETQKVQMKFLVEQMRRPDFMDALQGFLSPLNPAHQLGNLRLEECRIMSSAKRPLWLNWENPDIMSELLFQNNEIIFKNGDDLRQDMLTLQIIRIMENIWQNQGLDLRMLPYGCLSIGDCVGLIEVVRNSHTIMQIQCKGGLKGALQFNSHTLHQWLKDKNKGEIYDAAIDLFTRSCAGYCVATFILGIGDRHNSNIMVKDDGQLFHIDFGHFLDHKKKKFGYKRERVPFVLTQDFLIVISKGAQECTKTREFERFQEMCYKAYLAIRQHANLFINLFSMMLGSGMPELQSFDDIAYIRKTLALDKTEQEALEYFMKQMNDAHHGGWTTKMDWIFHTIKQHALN
Experiment: Inhibition of PI3K-alpha (unknown origin) using PIP2 as substrate incubated for 1 hr by Kinase-Glo luminescent kinase assay
Conditions: not given

SMILES	IC50
COc1ncc(-c2ccc3nccc(C#CCN(C4CCCCC4)C4CCCCC4)c3c2)cc1NS(=O)(=O)c1ccc(F)cc1F	> 100 nM
COc1ncc(-c2ccc3nccc(C#CCN(C)CCO)c3c2)cc1NS(=O)(=O)c1ccc(F)cc1F	3.9 nM

Results, then the compound that gave them:

IC50	SMILES
32 nM	COc1ncc(-c2ccc3nccc(C#CCN(C)C)c3c2)cc1NS(=O)(=O)c1ccc(F)cc1
5.5 nM	CCOC(=O)N1CCN(CC#Cc2ccnc3ccc(-c4cnc(OC)c(NS(=O)(=O)c5ccc(F)cc5F)c4)cc23)CC1
2.1 nM	COc1ncc(-c2ccc3nccc(C#CCN4CCOCC4)c3c2)cc1NS(=O)(=O)c1ccc(F)cc1F

Target: T3, Phosphatidylinositol 4,5-bisphosphate 3-kinase catalytic subunit gamma isoform (Homo sapiens, UniProt P48736)
Experiment: Inhibition of PI3K-gamma (unknown origin) at 10 nM after 40 mins by ADP-Glo luminescent kinase assay
Conditions: not given
Method in brief: as §2
Target sequence in this assay (P48736 whole entry, looked up, canonical isoform): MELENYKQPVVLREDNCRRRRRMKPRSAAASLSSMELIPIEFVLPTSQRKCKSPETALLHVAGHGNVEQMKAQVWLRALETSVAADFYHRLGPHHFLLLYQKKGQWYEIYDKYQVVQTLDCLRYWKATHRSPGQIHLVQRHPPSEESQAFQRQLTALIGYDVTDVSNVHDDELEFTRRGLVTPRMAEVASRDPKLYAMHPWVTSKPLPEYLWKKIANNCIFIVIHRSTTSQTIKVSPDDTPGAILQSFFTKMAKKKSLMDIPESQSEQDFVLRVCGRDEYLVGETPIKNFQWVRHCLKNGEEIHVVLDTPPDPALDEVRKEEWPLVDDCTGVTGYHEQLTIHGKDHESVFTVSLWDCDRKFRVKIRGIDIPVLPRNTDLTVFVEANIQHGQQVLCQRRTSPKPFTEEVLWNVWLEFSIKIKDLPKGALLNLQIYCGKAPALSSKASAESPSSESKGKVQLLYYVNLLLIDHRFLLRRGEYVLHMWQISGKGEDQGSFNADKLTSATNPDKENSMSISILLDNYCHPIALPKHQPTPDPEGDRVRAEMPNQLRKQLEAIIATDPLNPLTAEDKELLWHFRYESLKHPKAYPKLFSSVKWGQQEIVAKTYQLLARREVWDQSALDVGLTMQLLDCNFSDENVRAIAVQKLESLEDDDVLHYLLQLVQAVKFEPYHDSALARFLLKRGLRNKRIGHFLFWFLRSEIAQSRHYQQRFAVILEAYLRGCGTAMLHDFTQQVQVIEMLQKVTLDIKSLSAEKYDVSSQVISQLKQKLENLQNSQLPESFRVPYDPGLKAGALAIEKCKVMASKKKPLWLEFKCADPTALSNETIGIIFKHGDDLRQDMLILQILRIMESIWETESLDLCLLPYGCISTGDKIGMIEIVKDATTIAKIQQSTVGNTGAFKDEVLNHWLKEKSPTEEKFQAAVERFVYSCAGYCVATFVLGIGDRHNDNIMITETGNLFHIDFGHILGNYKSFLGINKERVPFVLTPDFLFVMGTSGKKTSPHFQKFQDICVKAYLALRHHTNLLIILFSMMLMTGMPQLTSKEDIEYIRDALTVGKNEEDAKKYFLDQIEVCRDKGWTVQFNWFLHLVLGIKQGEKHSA

SMILES	inhibition
COc1ncc(-c2ccc3nccc(C#CCN(C4CCCCC4)C4CCCCC4)c3c2)cc1NS(=O)(=O)c1ccc(F)cc1F	10%
COc1ncc(-c2ccc3nccc(C#CCN(C)CCO)c3c2)cc1NS(=O)(=O)c1ccc(F)cc1F	90%

Now from value to compound:

inhibition	SMILES
70%	COc1ncc(-c2ccc3nccc(C#CCN(C)C)c3c2)cc1NS(=O)(=O)c1ccc(F)cc1
82%	CCOC(=O)N1CCN(CC#Cc2ccnc3ccc(-c4cnc(OC)c(NS(=O)(=O)c5ccc(F)cc5F)c4)cc23)CC1
96%	COc1ncc(-c2ccc3nccc(C#CCN4CCOCC4)c3c2)cc1NS(=O)(=O)c1ccc(F)cc1F

Target: T3, Phosphatidylinositol 4,5-bisphosphate 3-kinase catalytic subunit gamma isoform
Experiment: Inhibition of PI3K-gamma (unknown origin) after 40 mins by ADP-Glo luminescent kinase assay
Conditions: not given
Method in brief: as §2
Target sequence in this assay (P48736 whole entry, canonical isoform): as the sequence (P48736 whole entry, looked up, canonical isoform) above

IC50	SMILES
4 nM	CCOC(=O)N1CCN(CC#Cc2ccnc3ccc(-c4cnc(OC)c(NS(=O)(=O)c5ccc(F)cc5F)c4)cc23)CC1
0.6 nM	COc1ncc(-c2ccc3nccc(-c4ccnnc4)c3c2)cc1NS(=O)(=O)c1ccc(F)cc1F [OMIPALISIB]
